Test results published in the M2OR odorant receptor database.
Positions count from the first letter of the chain named.

Assays:
Conditions in all cases: stereoisomer not certain
[1] = target: T1, OR11H2 (Homo sapiens) (UniProt Q8NH07)
T1 sequence (whole entry): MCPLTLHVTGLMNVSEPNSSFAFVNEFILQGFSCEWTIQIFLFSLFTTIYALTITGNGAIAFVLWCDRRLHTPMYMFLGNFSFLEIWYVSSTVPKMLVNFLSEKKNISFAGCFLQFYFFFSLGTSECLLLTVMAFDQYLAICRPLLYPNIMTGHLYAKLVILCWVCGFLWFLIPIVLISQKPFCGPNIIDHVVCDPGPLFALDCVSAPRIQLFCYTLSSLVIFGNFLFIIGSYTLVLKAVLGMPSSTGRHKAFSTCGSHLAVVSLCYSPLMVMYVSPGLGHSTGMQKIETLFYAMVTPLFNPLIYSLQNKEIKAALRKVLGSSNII
How it was run: (§1)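 Transient luciferase assays in mammalian cell lines were common, though methods varied by source. The values come from published papers and their supplementary material, with extra details from the original authors when needed. Responsive refers to a measured signal the original authors judged statistically different from baseline, and non-responsive (inactive) to the remainder.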

[2] = target: T2, OR11H4 (Homo sapiens) (UniProt Q8NGC9)
T2 sequence (whole entry): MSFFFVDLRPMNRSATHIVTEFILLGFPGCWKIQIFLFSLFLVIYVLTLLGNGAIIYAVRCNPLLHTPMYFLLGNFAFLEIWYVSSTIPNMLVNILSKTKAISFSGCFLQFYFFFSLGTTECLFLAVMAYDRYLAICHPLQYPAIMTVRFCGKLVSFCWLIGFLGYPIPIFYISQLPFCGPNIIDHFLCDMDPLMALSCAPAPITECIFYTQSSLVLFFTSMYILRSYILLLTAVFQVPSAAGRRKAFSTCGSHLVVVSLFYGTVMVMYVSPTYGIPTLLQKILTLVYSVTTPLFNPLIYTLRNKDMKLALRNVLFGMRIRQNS
How it was run: as §1

[3] = target: T3, OR11H6 (Homo sapiens) (UniProt Q8NGC7)
T3 sequence (whole entry): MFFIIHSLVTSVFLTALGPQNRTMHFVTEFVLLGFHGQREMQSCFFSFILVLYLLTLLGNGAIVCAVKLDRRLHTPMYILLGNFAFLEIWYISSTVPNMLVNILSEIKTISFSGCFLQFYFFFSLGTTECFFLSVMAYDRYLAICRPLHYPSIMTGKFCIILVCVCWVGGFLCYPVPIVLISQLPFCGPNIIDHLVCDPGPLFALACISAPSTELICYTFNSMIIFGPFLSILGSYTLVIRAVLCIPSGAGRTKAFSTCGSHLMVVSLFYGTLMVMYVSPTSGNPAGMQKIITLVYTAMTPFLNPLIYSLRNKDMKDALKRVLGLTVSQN
How it was run: as §1

[4] = target: T4, OR11L1 (Homo sapiens) (UniProt Q8NGX0)
T4 sequence (whole entry): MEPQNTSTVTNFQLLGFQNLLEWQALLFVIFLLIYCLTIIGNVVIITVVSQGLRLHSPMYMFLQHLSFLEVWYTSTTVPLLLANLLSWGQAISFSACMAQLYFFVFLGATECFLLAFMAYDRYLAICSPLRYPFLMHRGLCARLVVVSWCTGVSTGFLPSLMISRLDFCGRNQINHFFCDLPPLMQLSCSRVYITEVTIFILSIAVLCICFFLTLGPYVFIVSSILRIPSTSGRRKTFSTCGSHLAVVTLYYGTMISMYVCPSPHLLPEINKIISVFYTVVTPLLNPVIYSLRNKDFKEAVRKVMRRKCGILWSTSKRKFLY
How it was run: as §1

[5] = target: T5, OR12D2 (Homo sapiens) (UniProt P58182)
T5 sequence (whole entry): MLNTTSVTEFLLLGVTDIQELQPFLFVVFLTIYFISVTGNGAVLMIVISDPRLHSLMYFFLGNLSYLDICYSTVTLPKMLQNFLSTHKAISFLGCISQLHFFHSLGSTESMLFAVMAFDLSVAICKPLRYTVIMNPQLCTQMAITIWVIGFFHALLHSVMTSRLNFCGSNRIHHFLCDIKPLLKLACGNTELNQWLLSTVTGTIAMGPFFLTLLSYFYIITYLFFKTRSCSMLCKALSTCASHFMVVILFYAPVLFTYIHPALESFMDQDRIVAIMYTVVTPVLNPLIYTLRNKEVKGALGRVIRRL
How it was run: as §1

[6] = target: T6, OR12D3 (Homo sapiens) (UniProt Q9UGF7)
T6 sequence (whole entry): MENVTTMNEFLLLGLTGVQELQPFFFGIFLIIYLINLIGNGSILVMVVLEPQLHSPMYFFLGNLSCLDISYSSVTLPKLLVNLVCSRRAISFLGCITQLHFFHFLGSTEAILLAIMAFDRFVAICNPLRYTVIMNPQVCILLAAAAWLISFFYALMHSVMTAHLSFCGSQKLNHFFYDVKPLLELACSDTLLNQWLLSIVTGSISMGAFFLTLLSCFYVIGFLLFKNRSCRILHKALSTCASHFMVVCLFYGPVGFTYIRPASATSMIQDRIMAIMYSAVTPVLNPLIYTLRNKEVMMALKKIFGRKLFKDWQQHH
How it was run: as §1

[7] = target: T7, OR13A1 (Homo sapiens) (UniProt Q8NGR1)
T7 sequence (whole entry): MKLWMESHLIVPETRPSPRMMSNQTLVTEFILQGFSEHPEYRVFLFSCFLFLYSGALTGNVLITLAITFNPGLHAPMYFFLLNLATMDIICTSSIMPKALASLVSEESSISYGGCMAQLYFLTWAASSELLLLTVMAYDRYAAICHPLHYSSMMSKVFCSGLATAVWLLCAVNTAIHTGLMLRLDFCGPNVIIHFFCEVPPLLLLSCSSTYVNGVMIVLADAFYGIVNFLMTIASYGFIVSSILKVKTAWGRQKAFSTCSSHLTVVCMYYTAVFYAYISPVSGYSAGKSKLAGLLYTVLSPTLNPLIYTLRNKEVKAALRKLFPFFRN
How it was run: as §1

[8] = target: T8, OR13C2 (Homo sapiens) (UniProt Q8NGS9)
T8 sequence (whole entry): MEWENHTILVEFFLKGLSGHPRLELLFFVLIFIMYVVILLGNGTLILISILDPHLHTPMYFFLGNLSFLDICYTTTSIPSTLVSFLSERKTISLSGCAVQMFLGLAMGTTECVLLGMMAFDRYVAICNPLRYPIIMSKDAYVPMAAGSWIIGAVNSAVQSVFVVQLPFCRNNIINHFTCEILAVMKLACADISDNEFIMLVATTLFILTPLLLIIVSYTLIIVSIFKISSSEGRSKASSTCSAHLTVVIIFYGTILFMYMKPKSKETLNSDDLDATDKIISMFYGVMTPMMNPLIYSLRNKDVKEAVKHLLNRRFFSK
How it was run: as §1

[9] = target: T9, OR13C3 (Homo sapiens) (UniProt Q8NGS6)
T9 sequence (whole entry): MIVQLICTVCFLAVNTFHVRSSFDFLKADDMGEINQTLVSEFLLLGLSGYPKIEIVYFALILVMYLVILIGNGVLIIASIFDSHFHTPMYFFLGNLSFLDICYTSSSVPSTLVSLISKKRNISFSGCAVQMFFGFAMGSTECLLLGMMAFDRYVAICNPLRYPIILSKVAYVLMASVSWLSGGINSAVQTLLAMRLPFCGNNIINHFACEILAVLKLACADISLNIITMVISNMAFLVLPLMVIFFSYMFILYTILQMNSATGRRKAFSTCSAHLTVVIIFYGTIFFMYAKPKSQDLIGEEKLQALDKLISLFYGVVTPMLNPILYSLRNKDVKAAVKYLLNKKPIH
How it was run: as §1

[10] = target: T10, OR13C4 (Homo sapiens) (UniProt Q8NGS5)
T10 sequence (whole entry): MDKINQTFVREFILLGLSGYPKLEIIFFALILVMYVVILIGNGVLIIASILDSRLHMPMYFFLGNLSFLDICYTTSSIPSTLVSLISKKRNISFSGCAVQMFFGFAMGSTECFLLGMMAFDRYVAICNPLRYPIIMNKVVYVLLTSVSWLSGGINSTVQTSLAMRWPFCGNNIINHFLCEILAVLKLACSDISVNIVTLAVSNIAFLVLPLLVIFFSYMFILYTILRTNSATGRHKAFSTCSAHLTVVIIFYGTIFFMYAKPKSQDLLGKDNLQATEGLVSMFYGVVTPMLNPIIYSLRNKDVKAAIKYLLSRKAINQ
How it was run: as §1

[11] = target: T11, OR13C5 (Homo sapiens) (UniProt Q8NGS8)
T11 sequence (whole entry): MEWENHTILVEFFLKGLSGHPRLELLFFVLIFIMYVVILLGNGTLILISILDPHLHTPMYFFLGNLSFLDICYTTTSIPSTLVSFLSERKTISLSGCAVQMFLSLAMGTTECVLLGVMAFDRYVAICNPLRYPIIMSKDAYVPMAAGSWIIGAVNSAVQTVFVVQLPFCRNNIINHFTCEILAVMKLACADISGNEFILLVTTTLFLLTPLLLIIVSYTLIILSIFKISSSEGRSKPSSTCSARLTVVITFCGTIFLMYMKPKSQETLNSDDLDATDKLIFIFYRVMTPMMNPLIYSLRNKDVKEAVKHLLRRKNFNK
How it was run: as §1

[12] = target: T12, OR13C8 (Homo sapiens) (UniProt Q8NGS7)
T12 sequence (whole entry): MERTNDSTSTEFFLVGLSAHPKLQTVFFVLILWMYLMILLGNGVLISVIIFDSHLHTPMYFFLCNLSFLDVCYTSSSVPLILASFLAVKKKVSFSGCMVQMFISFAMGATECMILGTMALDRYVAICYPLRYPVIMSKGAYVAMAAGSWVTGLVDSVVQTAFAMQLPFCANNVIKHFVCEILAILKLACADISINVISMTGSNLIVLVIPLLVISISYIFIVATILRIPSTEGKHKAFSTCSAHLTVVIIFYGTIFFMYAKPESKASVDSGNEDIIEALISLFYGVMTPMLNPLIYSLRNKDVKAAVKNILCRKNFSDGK
How it was run: as §1

[13] = target: T13, OR13C9 (Homo sapiens) (UniProt Q8NGT0)
T13 sequence (whole entry): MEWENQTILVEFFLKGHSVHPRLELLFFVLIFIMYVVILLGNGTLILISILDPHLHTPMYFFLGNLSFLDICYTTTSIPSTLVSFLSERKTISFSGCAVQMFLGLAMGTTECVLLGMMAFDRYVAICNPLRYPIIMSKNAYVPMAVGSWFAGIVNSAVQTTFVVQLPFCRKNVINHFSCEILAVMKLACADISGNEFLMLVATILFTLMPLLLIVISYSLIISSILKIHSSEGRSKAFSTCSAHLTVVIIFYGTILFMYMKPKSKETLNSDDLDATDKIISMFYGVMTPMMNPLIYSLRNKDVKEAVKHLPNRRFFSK
How it was run: as §1

[14] = target: T14, OR13D1 (Homo sapiens) (UniProt Q8NGV5)
T14 sequence (whole entry): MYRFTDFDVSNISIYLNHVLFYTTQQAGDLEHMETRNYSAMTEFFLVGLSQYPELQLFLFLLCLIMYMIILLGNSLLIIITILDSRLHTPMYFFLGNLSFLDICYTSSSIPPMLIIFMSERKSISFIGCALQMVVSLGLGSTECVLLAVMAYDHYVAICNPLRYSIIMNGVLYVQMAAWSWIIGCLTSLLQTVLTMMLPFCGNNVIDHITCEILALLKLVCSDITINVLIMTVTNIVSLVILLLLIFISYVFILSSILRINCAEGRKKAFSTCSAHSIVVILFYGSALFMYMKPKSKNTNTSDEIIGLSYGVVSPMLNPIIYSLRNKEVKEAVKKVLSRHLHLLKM
How it was run: as §1

[15] = target: T15, OR13F1 (Homo sapiens) (UniProt Q8NGS4)
T15 sequence (whole entry): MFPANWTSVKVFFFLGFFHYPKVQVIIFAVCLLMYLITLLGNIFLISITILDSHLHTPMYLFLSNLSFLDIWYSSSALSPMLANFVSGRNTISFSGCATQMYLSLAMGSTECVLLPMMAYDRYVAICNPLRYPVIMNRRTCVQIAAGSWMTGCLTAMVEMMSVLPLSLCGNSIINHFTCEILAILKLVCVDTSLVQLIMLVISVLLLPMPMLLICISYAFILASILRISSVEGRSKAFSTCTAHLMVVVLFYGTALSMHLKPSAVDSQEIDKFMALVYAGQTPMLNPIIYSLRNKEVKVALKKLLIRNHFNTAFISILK
How it was run: as §1

[16] = target: T16, OR13G1 (Homo sapiens) (UniProt Q8NGZ3)
T16 sequence (whole entry): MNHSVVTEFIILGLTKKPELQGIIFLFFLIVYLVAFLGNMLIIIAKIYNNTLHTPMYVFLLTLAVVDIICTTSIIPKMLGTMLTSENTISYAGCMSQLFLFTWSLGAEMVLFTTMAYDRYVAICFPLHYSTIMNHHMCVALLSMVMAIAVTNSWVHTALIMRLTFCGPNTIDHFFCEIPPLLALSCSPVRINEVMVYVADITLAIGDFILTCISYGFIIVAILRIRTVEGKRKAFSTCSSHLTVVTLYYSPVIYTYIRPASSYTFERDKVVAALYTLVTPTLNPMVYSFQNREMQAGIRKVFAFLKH
How it was run: as §1

[17] = target: T17, OR11H12 (Homo sapiens) (UniProt B2RN74)
T17 sequence (whole entry): T1 sequence (whole entry) with H7Q, S33T, I49T, R68W, Y156C, K181M, L199R, P269S
How it was run: as §1

Measured: odorant receptor agonist call

CC(CO)CS (configuration not stated)
active: [11]
not listed: [17]
inactive: all other assays above

CCC1OC(=O)C(O)=C1C (configuration not stated)
inactive: all assays above

CCCC(S)CCOC(C)=O (configuration not stated)
inactive: all assays above

CCCCCCC=CCCC=O
inactive: all assays above
